Experimental data as given in ChEMBL document CHEMBL3784969, “Pharmacokinetics of flutamide in patients with renal insufficiency” (Br J Clin Pharmacol, 1999).

Columns and labels:
Homo sapiens [1] = test: AUC (0 to infinity) in patient (3 patients) with renal insufficiency at 250 mg, po assessed as hydroxy flutamide administered as single dose by gas chromatography; format: ADME, organism-based; parameters: dose 250 mg, time infinity, route oral; settings: in vivo
[2] = AUC (0 to 24 hrs) in patient (4 patients) with renal insufficiency at 250 mg, po administered as single dose by gas chromatography; format: ADME, organism-based; parameters: dose 250 mg, time < 24 hr, route oral; settings: human, in vivo
[3] = Cmax in patient (6 patients) with renal insufficiency at 250 mg, po administered as single dose 4 hrs prior to hemodialysis treatment measured at starting time of dialysis and post dialysis treatment by gas chromatography; format: ADME, organism-based; parameters: dose 250 mg, route oral; settings: human, in vivo
[4] = Tmax in patient (6 patients) with renal insufficiency at 250 mg, po administered as single dose 4 hrs prior to hemodialysis treatment measured at starting time of dialysis and post dialysis treatment by gas chromatography; format: ADME, organism-based; settings: human, in vivo
In short: (§1)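 Group V haemodialysis males (CLcr <5 ml min−1 1.73 m−2). Single oral 250 mg flutamide (two 125 mg capsules) right after HD; after 14-day washout, same dose 4 h before HD lasting 2–4 h. Venous samples to 48 h, arterial/venous during HD, dialysate in hourly blocks. GC with 63Ni electron-capture detection. CL(HD) = dialysate Ae(HD)/arterial AUC(HD); renal CL = Ae(0,48)/AUC(0,48 h).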

[5] = AUClast in patient (6 patients) with renal insufficiency at 250 mg, po administered as single dose 4 hrs prior to hemodialysis treatment measured at starting time of dialysis and post dialysis treatment by gas chromatography; format: ADME, organism-based; parameters: dose 250 mg, route oral, time 0 - last; settings: human, in vivo
Homo sapiens [6] = test: Tmax in patient (6 patients) with renal insufficiency assessed as hydroxy flutamide at 250 mg, po administered as single dose 4 hrs prior to hemodialysis treatment measured at starting time of dialysis and post dialysis treatment by gas chromatography; format: ADME, organism-based; settings: in vivo; in short: as §1
Homo sapiens [7] = test: AUC (0 to 96 hrs) in patient (6 patients) with renal insufficiency assessed as hydroxy flutamide at 250 mg, po administered as single dose 4 hrs prior to hemodialysis treatment measured at starting time of dialysis and post dialysis treatment by gas chromatography; format: ADME, organism-based; parameters: time < 96 hr, dose 250 mg, route oral; settings: in vivo
Homo sapiens [8] = test: Final time point in terminal phase in patient (6 patients) with renal insufficiency assessed as hydroxy flutamide at 250 mg, po administered as single dose 4 hrs prior to hemodialysis treatment measured at starting time of dialysis and post dialysis treatment by gas chromatography; format: ADME, organism-based; settings: in vivo; in short: as §1
Homo sapiens [9] = test: Terminal half life in patient (6 patients) with renal insufficiency assessed as hydroxy flutamide at 250 mg, po administered as single dose 4 hrs prior to hemodialysis treatment measured at starting time of dialysis and post dialysis treatment by gas chromatography; format: ADME, organism-based; settings: in vivo; in short: as §1
[10] = Drug excretion in urine of patient (6 patients) with renal insufficiency assessed as hydroxy flutamide at 250 mg, po administered as single dose 4 hrs prior to hemodialysis treatment measured at starting time of dialysis and post dialysis treatment by gas chromatography; format: ADME, organism-based; settings: human, in vivo; in short: as §1
[11] = Drug recovery in dialysate of patient (6 patients) with renal insufficiency assessed as hydroxy flutamide at 250 mg, po administered as single dose 4 hrs prior to hemodialysis treatment measured during dialysis treatment by gas chromatography; format: ADME, organism-based; settings: human, in vivo; in short: as §1
Homo sapiens [12] = test: AUC in patient with renal insufficiency at 250 mg, po administered first dose followed by 14 days wash out period and administered second dose 4 hrs prior to hemodialysis measured during hemodialysis treatment by gas chromatography; format: ADME, organism-based; settings: in vivo; in short: as §1
[13] = Drug excretion in urine of patient (6 patients) with renal insufficiency at 250 mg, po administered as single dose by gas chromatography; format: ADME, organism-based; settings: human, in vivo
In short: (§2)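 Males grouped by 24 h CLcr normalised to body surface area (>80, 50–80, 30–49, 5–29 ml min−1 1.73 m−2), fasted 10 h pre-dose and 4 h post-dose, given a single oral 250 mg flutamide dose. Plasma sampled 0–96 h; urine collected in blocks to 96 h. Flutamide and hydroxyflutamide measured by GC with electron-capture detection. Renal CL = Ae(0,96 h)/AUC(0,96 h); t1/2 = 0.693/λz.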

[14] = Renal clearance in patient (6 patients) with renal insufficiency at 250 mg, po administered as single dose by gas chromatography; format: ADME, organism-based, Kidney; settings: human, in vivo; in short: as §2
Homo sapiens [15] = test: Final time point in terminal phase in patient (6 patients) with renal insufficiency at 250 mg, po administered as single dose by gas chromatography; format: ADME, organism-based; settings: in vivo; in short: as §2
Homo sapiens [16] = test: AUC (0 to 24 hrs) in patient (6 patients) with renal insufficiency assessed as hydroxy flutamide at 250 mg, po administered as single dose by gas chromatography; format: ADME, organism-based; parameters: time < 24 hr, dose 250 mg, route oral; settings: in vivo
Homo sapiens [17] = test: Terminal half life in patient (6 patients) with renal insufficiency assessed as hydroxy flutamide at 250 mg, po administered as single dose by gas chromatography; format: ADME, organism-based; settings: in vivo; in short: as §2
[18] = Drug excretion in urine of patient (6 patients) with renal insufficiency assessed as hydroxy flutamide at 250 mg, po administered as single dose by gas chromatography; format: ADME, organism-based; settings: human, in vivo; in short: as §2
[19] = AUC (0 to 24 hrs) in patient (7 patients) with renal insufficiency at 250 mg, po administered as single dose by gas chromatography; format: ADME, organism-based; parameters: dose 250 mg, time < 24 hr, route oral; settings: human, in vivo
[20] = AUC (0 to 96 hrs) in patient (7 patients) with renal insufficiency at 250 mg, po administered as single dose by gas chromatography; format: ADME, organism-based; parameters: dose 250 mg, time < 96 hr, route oral; settings: human, in vivo
Homo sapiens [21] = test: Clearance in patient with renal insufficiency at 250 mg, po administered first dose followed by 14 days wash out period and administered second dose 4 hrs prior to hemodialysis measured during hemodialysis treatment by gas chromatography; format: ADME, organism-based; settings: in vivo; in short: as §1
[22] = Half life in patient with renal insufficiency at 250 mg, po administered first dose followed by 14 days wash out period and administered second dose 4 hrs prior to hemodialysis day measured during hemodialysis treatment by gas chromatography; format: ADME, organism-based; settings: human, in vivo; in short: as §1
Homo sapiens [23] = test: Toxicity in patient with renal insufficiency assessed as dizziness at 250 mg, po administered as single dose; format: organism-based; settings: in vivo
In short: (§3)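 26 male subjects in groups by 24 h creatinine clearance (normalized to body surface area): >80, 50–80, 30–49, 5–29, <5 ml min−1 1.73 m−2 on haemodialysis. Given as two 125 mg capsules after a 10 h fast, continued 4 h post-dose. Prescription drugs withheld for the same period. Subjects confined 12 h pre-dose to 48 h post-dose, with adverse events compared across renal-function groups.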

Homo sapiens [24] = test: Toxicity in patient with renal insufficiency assessed as headache at 250 mg, po administered as single dose; format: organism-based; settings: in vivo; in short: as §3
[25] = AUClast in patient (7 patients) with renal insufficiency at 250 mg, po administered as single dose by gas chromatography; format: ADME, organism-based; parameters: dose 250 mg, time 0 - last, route oral; settings: human, in vivo
[26] = Drug excretion in urine of patient (7 patients) with renal insufficiency at 250 mg, po administered as single dose by gas chromatography; format: ADME, organism-based; settings: human, in vivo; in short: as §2
[27] = Renal clearance in patient (7 patients) with renal insufficiency at 250 mg, po administered as single dose by gas chromatography; format: ADME, organism-based, Kidney; settings: human, in vivo; in short: as §2
Homo sapiens [28] = test: Cmax in patient (7 patients) with renal insufficiency assessed as hydroxy flutamide at 250 mg, po administered as single dose by gas chromatography; format: ADME, organism-based; parameters: dose 250 mg, route oral; settings: in vivo
Homo sapiens [29] = test: Final time point in terminal phase in patient (7 patients) with renal insufficiency assessed as hydroxy flutamide at 250 mg, po administered as single dose by gas chromatography; format: ADME, organism-based; settings: in vivo; in short: as §2
[30] = Drug excretion in urine of patient (7 patients) with renal insufficiency assessed as hydroxy flutamide at 250 mg, po administered as single dose by gas chromatography; format: ADME, organism-based; settings: human, in vivo; in short: as §2
[31] = AUC (0 to 96 hrs) in patient (3 patients) with renal insufficiency at 250 mg, po administered as single dose by gas chromatography; format: ADME, organism-based; parameters: time < 96 hr, dose 250 mg, route oral; settings: human, in vivo

With `CC(C)C(=O)Nc1ccc([N+](=O)[O-])c(C(F)(F)F)c1` [FLUTAMIDE] the AUC (Homo sapiens [1]) was 6907 ng·h/mL, the AUC(0-t) at 24 h [2] was 107 ng·h/mL and the Cmax [3] was 81 ng/mL. The Tmax [4] was 1 h, the AUC(0-t) at 4 h [5] was 179 ng·h/mL and the Tmax (Homo sapiens [6]) was 1 h. For the same compound, the AUC (Homo sapiens [7]) was 5963 ng·h/mL, the Time (Homo sapiens [8]) was 43 h and the “beta t1/2” value (Homo sapiens [9]) was 8 h. For the same compound, the Drug excretion [10] was 5 µg, the Drug recovery [11] was 1.2 mg and the AUC (Homo sapiens [12]) was 907.6 ng·h/mL. The Drug excretion [13] was 24.4 µg, the CL renal [14] was 7.1 mL/min and the Time (Homo sapiens [15]) was 4.4 h. The AUC (Homo sapiens [16]) was 5132 ng·h/mL, the “beta t1/2” value (Homo sapiens [17]) was 7.3 h and the Drug excretion [18] was 118.3 µg. It also gave an AUC(0-t) at 24 h [19] of 59.8 ng·h/mL, an AUC(0-t) at 96 h [20] of 59.8 ng·h/mL and a CL (Homo sapiens [21]) of 21.4 mL/min. For the same compound, the half-life [22] was 4.3 h, the Activity (Homo sapiens [23]) was 15% and the Activity (Homo sapiens [24]) was 12%. It also gave an AUC(0-t) [25] of 32.5 ng·h/mL, a Drug excretion [26] of 39 µg and a CL renal [27] of 22.8 mL/min. For the same compound, the Cmax (Homo sapiens [28]) was 967 ng/mL, the Time (Homo sapiens [29]) was 38.6 h and the Drug excretion [30] was 88.3 µg. For the same compound, the AUC(0-t) at 96 h [31] was 98 ng·h/mL.
